Experiments:
rhinovirus B14 = test: Antiviral activity against Human rhinovirus B14 infected in human H1HeLa cells assessed as protection against virus induced cytopathic effect after 3 days by MTT assay; assay type: functional, cell-based; details: Rhinovirus B, H1-HeLa, 72 h
rhinovirus A21 = test: Antiviral activity against Human rhinovirus A21 infected in human H1HeLa cells assessed as protection against virus induced cytopathic effect after 3 days by MTT assay; assay type: functional, cell-based; details: Rhinovirus A, H1-HeLa, 72 h
Method in brief: (§1)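 CPE-reduction assay in H1HeLa cells plated 2 d before. Equal volumes of virus and compound were added and held at 33 °C for 3 d under CO2. Supernatant was removed, then MTT was added for 1 h at 37 °C. Formazan was dissolved and read at 540 nm against a 690 nm reference. Survival was scaled between uninfected untreated wells (100%) and virus-only wells (0%); mean ± SD, three experiments.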

[1] = Cytotoxicity against human H1HeLa cells assessed as decrease in cell viability after 3 days by MTT assay; assay type: cell-based, H1-HeLa
[2] = Antiviral activity against Human rhinovirus A71 infected in human H1HeLa cells assessed as protection against virus induced cytopathic effect after 3 days by MTT assay; assay type: functional, cell-based; details: Rhinovirus A, H1-HeLa, 72 h; method in brief: as §1
[3] = Selectivity index, ratio of CC50 for human H1HeLa cells to EC50 for Human rhinovirus B14 infected in human H1HeLa cells; assay type: toxicity, cell-based; details: read-out: Ratio CC50/EC50
Method in brief: (§2)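 H1HeLa cells plated 2 d ahead; virus plus compound (equal volumes) incubated 33 °C, 3 d, CO2. MTT 1 h at 37 °C, A540/A690. Survival scaled between uninfected untreated (100%) and virus-only (0%) wells to give EC50. CC50 = 50% cell death by MTT in H1HeLa. SI = CC50/EC50; at least three independent experiments.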

[4] = Selectivity index, ratio of CC50 for human H1HeLa cells to EC50 for Human rhinovirus A21 infected in human H1HeLa cells; assay type: toxicity, cell-based; details: read-out: Ratio CC50/EC50; method in brief: as §2
[5] = Selectivity index, ratio of CC50 for human H1HeLa cells to EC50 for Human rhinovirus A71 infected in human H1HeLa cells; assay type: toxicity, cell-based; details: read-out: Ratio CC50/EC50; method in brief: as §2
Poliovirus 3 = test: Antiviral activity against Human poliovirus 3 infected in human HeLa cells assessed as protection against virus induced cytopathic effect after 2 days by MTT assay; assay type: functional, cell-based; details: Enterovirus C, 48 h
Method in brief: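 HeLa cells; MTT-based CPE reduction. Virus and compound added in equal volumes, incubated 37 °C for 2 d in CO2. Supernatant removed, MTT 1 h at 37 °C, formazan dissolved, absorbance 540 nm (690 nm reference). Uninfected untreated wells = 100% survival, virus-only = 0%. EC50 = 50% inhibition; means ± SD, three experiments.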

[6] = Cytotoxicity aganist human HeLa cells assessed as decrease in cell viability after 2 days by MTT assay; assay type: cell-based
[7] = Selectivity index, ratio of CC50 for human HeLa cells to EC50 for human poliovirus 3 infected in human HeLa cells; assay type: toxicity, cell-based; details: read-out: Ratio CC50/EC50
Method in brief: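 SI = CC50/EC50 in HeLa cells. CC50 = 50% cell death by MTT. EC50 = 50% inhibition of PV3 CPE by MTT after 2 d at 37 °C, survival scaled to uninfected (100%) and virus-only (0%) wells. At least three independent experiments.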

| SMILES | EC50 (rhinovirus B14) [µM] | EC50 (rhinovirus A21) [µM] | CC50 at 72 h [1] [µM] | EC50 [2] [µM] | selectivity ratio [3] | selectivity ratio [4] | selectivity ratio [5] | EC50 (Poliovirus 3) [µM] | CC50 at 48 h [6] [µM] | selectivity ratio [7] |
| --- | --- | --- | --- | --- | --- | --- | --- | --- | --- | --- |
| CNC(=O)c1cc(Oc2ccc3c(C)c(C(=O)OC(C)C)n(C)c3c2)ccn1 | 1.9 | 0.13 | 11.2 | 0.06 | 5.9 | 86 | 190 | 0.071 | 8.5 | 120 |
| CNC(=O)c1cc(Oc2ccc3ccc(C(=O)Oc4ccccc4)cc3c2)ccn1 | > 100 | > 100 | > 100 | 8.27 | – | – | > 12 | 60.1 | > 100 | > 1.7 |
| CCOC(=O)c1ccc2ccc(Oc3ccnc(C(=O)NC)c3)cc2n1 | 56.6 | 44.3 | > 100 | 1.3 | > 1.8 | > 2.3 | > 77 | 1.9 | > 100 | > 53 |
| CNC(=O)c1cc(Oc2ccc3cc(C(=O)OC(C)C)sc3c2)ccn1 | 1.7 | 1.5 | 45.7 | 0.013 | 27 | 31 | 3500 | 6.4 | 45 | 7 |
| CCOC(=O)c1cc2ccc(Oc3ccnc(C(=O)NC)c3)cc2s1 | 24.6 to 58.4 | 1.2 to 1.3 | > 100 | 0.019 | > 1.7 | > 77 | > 5300 | 64.3 | > 100 | > 1.6 |
| CCOC(=O)c1cc2ccc(Oc3ccncc3)cc2s1 | > 42.4 | > 42.4 | 42.4 | 7.3 | – | – | 5.8 | > 43.9 | 43.9 | – |
| CNC(=O)c1ccc(Oc2ccc3c(C)c(C(=O)OC(C)C)sc3c2)cn1 | > 7.6 | 3.3 | 7.6 | 1.7 | – | 2.3 | 4.5 | > 12.9 | 12.9 | – |
| CNC(=O)c1cc(Oc2ccc3c(C)c(C(=O)OC)sc3c2)ccn1 | 2 | 0.25 | 10.8 | 1.6 | 5.4 | 43 | 6.8 | 0.087 | 15.7 | 180 |
| CNC(=O)c1cc(Oc2ccc3ccc(C(=O)OC)cc3c2)ccn1 | 11 | 2 | 53.5 | 1.6 | 4.9 | 27 | 33 | 0.044 | 33.8 | 770 |
| CCOC(=O)c1sc2cc(Oc3ccnc(C(=O)NC)c3)ccc2c1CC | 13.5 | 0.21 | 35.2 | 1.3 | 2.6 | 170 | 27 | > 16.7 | 16.7 | – |
| CCOC(=O)c1cc2ccc(Oc3ccnc(C(=O)NC)c3)cc2o1 | > 100 | 66 | > 100 | 1.4 | – | > 1.5 | > 71 | > 100 | > 100 | – |
| CNC(=O)c1cc(Oc2ccc3c(C)c(C(=O)OCc4ccccc4)sc3c2)ccn1 | > 18.8 | 0.55 | 18.8 | 1.4 | – | 34 | 13 | 0.34 | 18.1 | 53 |
| CCNC(=O)c1sc2cc(Oc3ccnc(C(=O)NC)c3)ccc2c1C | > 100 | > 100 | > 100 | > 100 | – | – | – | > 100 | > 100 | – |
| CNC(=O)c1cc(Oc2ccc3c(C)c(C(=O)N(C)C)sc3c2)ccn1 | > 42.5 | > 42.5 | 42.5 | > 42.5 | – | – | – | > 44.4 | 44.4 | – |
| CCOC(=O)c1cc2ccc(OC)cc2s1 | > 70.9 | > 70.9 | 70.9 | 5.1 | – | – | 14 | 13.1 | 44.4 | 3.4 |
| CCOC(=O)c1sc2cc(Oc3ccnc(C(=O)OC)c3)ccc2c1C | > 24.9 | > 24.9 | 24.9 | 15 | – | – | 1.7 | > 26.2 | 26.2 | – |
| CCOC(=O)c1sc2cc(OC)ccc2c1C | > 100 | > 100 | > 100 | 3.8 | – | – | > 26 | 1.8 | > 100 | > 56 |
| CNC(=O)c1cc(Oc2ccc3c(C)c(C(=O)OC(C)C)[nH]c3c2)ccn1 | > 14.6 | 2.5 | 14.6 | 1.9 | – | 5.8 | 7.7 | 0.072 | 8.4 | 120 |
| COc1ccc(OCc2ccc(COc3c(Cl)cccc3Cl)cc2)c(Cl)c1 | > 100 | 2 | > 100 | 0.25 | – | > 50 | > 400 | 0.08 | 16 | 200 |
| CCOC(=O)c1cc2cc(Oc3ccnc(C(=O)NC)c3)ccc2cc1O | > 100 | 0.41 | > 100 | 0.29 | – | > 240 | > 340 | 0.18 | > 100 | > 560 |
| CCOC(=O)c1sc2cc(O)ccc2c1C | > 82 | > 82 | 82 | > 82 | – | – | – | 9.4 | 46.6 | 5 |
| CCOC(=O)c1cc2ccc(Oc3ccccc3)cc2s1 | 68.6 | 51.1 | > 100 | 2.8 | > 1.5 | > 2 | > 36 | > 90.1 | 90.1 | – |
| CCOC(=O)c1cc2ccc(O)cc2s1 | > 52.3 | > 52.3 | 52.3 | 8.9 | – | – | 5.9 | > 46.9 | 46.9 | – |
| CNC(=O)c1cc(Oc2ccc3cc(C(=O)OC)sc3c2)ccn1 | > 100 | 75.6 | > 100 | 4.6 | – | > 1.3 | > 22 | > 68.3 | 68.3 | – |
| CCOC(=O)c1sc2cc(Oc3ccnc(C(=O)NC)c3)ccc2c1Cl | 11.7 | 1.7 | 46.9 | 2.7 | 4 | 28 | 17 | > 45.6 | 45.6 | – |
| CCOC(=O)c1sc2cc(Oc3ccccc3)ccc2c1C | > 100 | 1 | > 100 | 1.7 | – | > 100 | > 59 | > 47.6 | 47.6 | – |
| CNC(=O)c1cc(Oc2ccc3c(C)c(C(=O)O)sc3c2)ccn1 | > 100 | > 100 | > 100 | > 100 | – | – | – | > 100 | > 100 | – |
| CCC(C)OC(=O)c1ccc2ccc(Oc3ccnc(C(=O)NC)c3)cc2c1 (stereo not given) | > 16 | 0.41 | 16 | 0.013 | – | 39 | 1200 | 0.35 | 9 | 26 |
| CCOC(=O)c1sc2cc(Oc3ccnc(C(=O)NC)c3)ccc2c1N | > 0.11 | > 0.11 | 0.11 | > 0.11 | – | – | – | > 0.45 | 0.45 | – |
